Reference: ChEMBL document CHEMBL4831495, “Discovery of novel BCR-ABL PROTACs based on the cereblon E3 ligase design, synthesis, and biological evaluation” (Eur J Med Chem, 2021)

Experiments:
[1] = system: K562; test: Antiproliferative activity against human K562 cells assessed as cell growth inhibition measured after 48 hrs by CCK8 assay; format: functional, cell-based; conditions: K562, 48 h
Method in brief: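 Cells were seeded at 3000-20,000 per well and given 3-fold serial dilutions of compound in medium. After 2 days at 37 °C in 5% CO2, CCK-8 reagent was added for 2-4 h and absorbance was read at 450 nm.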

[2] = molecular target: Protein cereblon/Tyrosine-protein kinase ABL1/Breakpoint cluster region protein (Homo sapiens, UniProt P00519+P11274+Q96SW2); test: PROTAC activity at CRBN/Bcr-Abl in human K562 cells assessed as degrading activity by Western blotting analysis; format: cell-based
Protein cereblon/Tyrosine-protein kinase ABL1/Breakpoint cluster region protein, sequence (P00519 whole entry): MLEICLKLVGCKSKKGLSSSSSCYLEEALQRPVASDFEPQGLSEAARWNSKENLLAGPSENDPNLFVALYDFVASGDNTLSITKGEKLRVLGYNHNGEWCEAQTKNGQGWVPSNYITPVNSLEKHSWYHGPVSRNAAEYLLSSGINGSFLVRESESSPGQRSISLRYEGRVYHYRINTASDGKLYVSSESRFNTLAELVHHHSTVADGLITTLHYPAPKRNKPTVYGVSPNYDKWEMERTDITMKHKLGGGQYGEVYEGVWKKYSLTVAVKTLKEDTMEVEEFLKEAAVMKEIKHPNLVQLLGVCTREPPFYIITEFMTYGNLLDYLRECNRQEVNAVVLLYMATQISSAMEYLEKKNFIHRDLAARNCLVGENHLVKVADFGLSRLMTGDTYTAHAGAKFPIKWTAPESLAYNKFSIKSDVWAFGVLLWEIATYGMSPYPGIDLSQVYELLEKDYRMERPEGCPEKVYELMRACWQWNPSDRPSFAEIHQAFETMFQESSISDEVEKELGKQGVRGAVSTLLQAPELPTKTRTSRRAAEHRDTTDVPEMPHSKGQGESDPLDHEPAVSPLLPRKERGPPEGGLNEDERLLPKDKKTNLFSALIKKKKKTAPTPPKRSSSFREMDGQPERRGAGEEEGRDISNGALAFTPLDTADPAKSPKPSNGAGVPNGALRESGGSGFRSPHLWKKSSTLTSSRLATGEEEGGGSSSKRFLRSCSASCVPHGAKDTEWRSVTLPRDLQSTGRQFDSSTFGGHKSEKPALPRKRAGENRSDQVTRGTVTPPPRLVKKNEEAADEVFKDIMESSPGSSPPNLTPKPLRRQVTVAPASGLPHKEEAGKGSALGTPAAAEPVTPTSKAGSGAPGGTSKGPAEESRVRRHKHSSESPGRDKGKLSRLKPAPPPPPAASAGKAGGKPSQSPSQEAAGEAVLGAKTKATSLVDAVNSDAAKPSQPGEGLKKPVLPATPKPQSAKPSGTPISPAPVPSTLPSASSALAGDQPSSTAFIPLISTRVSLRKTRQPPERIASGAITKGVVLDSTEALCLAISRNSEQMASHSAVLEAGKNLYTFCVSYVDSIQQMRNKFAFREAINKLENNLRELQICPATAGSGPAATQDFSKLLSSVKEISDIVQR
Protein cereblon/Tyrosine-protein kinase ABL1/Breakpoint cluster region protein, sequence (P11274 whole entry): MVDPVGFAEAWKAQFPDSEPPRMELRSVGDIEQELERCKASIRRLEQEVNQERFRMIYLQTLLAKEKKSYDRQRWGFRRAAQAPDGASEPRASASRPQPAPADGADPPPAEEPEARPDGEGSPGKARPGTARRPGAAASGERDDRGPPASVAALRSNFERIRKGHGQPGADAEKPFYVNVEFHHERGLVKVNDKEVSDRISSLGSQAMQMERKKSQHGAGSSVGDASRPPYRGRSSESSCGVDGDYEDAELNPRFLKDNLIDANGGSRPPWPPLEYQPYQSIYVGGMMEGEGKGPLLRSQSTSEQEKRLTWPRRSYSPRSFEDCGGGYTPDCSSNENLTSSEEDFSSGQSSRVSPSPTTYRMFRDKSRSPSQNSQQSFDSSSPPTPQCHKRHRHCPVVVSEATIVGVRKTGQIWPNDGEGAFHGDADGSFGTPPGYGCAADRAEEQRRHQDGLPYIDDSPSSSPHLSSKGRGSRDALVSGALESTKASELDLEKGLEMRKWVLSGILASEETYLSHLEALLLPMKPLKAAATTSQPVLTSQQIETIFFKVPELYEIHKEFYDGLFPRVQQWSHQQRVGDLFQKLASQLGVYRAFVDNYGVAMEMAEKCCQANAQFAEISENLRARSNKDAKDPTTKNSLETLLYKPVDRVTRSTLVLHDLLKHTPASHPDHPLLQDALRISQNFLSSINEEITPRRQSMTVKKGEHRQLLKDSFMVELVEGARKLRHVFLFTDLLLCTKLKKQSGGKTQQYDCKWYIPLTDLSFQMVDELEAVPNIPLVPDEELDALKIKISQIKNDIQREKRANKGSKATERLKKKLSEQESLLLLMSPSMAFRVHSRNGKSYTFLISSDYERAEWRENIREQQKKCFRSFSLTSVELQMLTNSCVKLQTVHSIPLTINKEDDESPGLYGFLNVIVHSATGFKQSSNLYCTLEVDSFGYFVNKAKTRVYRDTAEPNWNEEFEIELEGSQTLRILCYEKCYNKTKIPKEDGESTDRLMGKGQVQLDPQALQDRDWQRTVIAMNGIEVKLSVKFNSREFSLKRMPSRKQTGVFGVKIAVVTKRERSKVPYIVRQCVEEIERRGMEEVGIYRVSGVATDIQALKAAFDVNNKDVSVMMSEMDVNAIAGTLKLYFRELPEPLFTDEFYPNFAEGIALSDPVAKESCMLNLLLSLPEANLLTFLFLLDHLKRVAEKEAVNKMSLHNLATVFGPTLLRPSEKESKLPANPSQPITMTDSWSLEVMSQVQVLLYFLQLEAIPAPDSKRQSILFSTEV
Protein cereblon/Tyrosine-protein kinase ABL1/Breakpoint cluster region protein, sequence (Q96SW2 whole entry): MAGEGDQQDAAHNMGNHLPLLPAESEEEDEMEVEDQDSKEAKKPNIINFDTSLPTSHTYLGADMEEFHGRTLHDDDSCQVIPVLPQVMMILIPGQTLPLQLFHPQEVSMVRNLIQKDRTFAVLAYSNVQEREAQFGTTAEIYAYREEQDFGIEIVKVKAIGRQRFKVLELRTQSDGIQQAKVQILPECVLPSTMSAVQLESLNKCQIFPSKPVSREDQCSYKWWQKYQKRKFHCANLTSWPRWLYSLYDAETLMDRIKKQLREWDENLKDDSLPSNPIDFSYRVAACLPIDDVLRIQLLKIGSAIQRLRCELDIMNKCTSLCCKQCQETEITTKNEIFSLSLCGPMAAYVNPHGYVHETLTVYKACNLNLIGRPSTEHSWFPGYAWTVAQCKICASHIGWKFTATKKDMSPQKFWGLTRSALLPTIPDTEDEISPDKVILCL

[3] = system: K562; test: Antitumor activity against human K562 cells xenografted in NOD-SCID mouse assessed as tumor growth inhibition at 5 mg/kg, po administered daily 10 days; conditions: 240 h, read-out: TGI

| IC50 [1] [nM] | DC50 [2] [nM] | SMILES | inhibition in vivo at 5 mg/kg [3] [%] |
| --- | --- | --- | --- |
| 40.4 | 26.1 | Cc1nc(Nc2ncc(C(=O)Nc3c(C)cccc3Cl)s2)cc(N2CCN(C(=O)CCOCCOCCOCCOCCNc3cccc4c3C(=O)N(C3CCC(=O)NC3=O)C4=O)CC2)n1 (stereo unspecified) |  |
| 2.84 | 95.4 | Cc1nc(Nc2ncc(C(=O)Nc3c(C)cccc3Cl)s2)cc(N2CCN(C(=O)CCc3cccc4c3C(=O)N(C3CCC(=O)NC3=O)C4=O)CC2)n1 (stereo unspecified) |  |
|  |  | Cc1nc(Nc2ncc(C(=O)Nc3c(C)cccc3Cl)s2)cc(N2CCN(CCO)CC2)n1 [DASATINIB] | 95.1 |
| > 10000 |  | Nc1cccc2c1C(=O)N(C1CCC(=O)NC1=O)C2=O (stereo unspecified) [POMALIDOMIDE] |  |
| 7 | 11.1 | Cc1nc(Nc2ncc(C(=O)Nc3c(C)cccc3Cl)s2)cc(N2CCN(C(=O)COc3cccc4c3C(=O)N(C3CCC(=O)NC3=O)C4=O)CC2)n1 (stereo unspecified) |  |
| 5.7 | 8.9 | Cc1nc(Nc2ncc(C(=O)Nc3c(C)cccc3Cl)s2)cc(N2CCN(C(=O)CSc3cccc4c3CN(C3CCC(=O)NC3=O)C4=O)CC2)n1 (stereo unspecified) |  |
| 4.2 | 11.1 | Cc1nc(Nc2ncc(C(=O)Nc3c(C)cccc3Cl)s2)cc(N2CCN(C(=O)CCCCNc3cccc4c3CN(C3CCC(=O)NC3=O)C4=O)CC2)n1 (stereo unspecified) |  |
| 206 | 245 | Cc1nc(Nc2ncc(C(=O)Nc3c(C)cccc3Cl)s2)cc(N2CCN(C(=O)CS(=O)(=O)c3cccc4c3C(=O)N(C3CCC(=O)NC3=O)C4=O)CC2)n1 (stereo unspecified) |  |
| 4.1 |  | Cc1nc(Nc2ncc(C(=O)Nc3c(C)cccc3Cl)s2)cc(N2CCN(CCCCCCOCCOCCOCCCCCC(=O)Nc3cccc4c3C(=O)N(C3CCC(=O)NC3=O)C4=O)CC2)n1 (stereo unspecified) |  |
| 0.55 | 11 | Cc1nc(Nc2ncc(C(=O)Nc3c(C)cccc3Cl)s2)cc(N2CCN(C(=O)CCCCNc3cccc4c3C(=O)N(C3CCC(=O)NC3=O)C4=O)CC2)n1 (stereo unspecified) |  |
| 3.2 | 5.6 | Cc1nc(Nc2ncc(C(=O)Nc3c(C)cccc3Cl)s2)cc(N2CCN(C(=O)CSc3cccc4c3C(=O)N(C3CCC(=O)NC3=O)C4=O)CC2)n1 (stereo unspecified) |  |
| 0.51 | 2.7 | Cc1nc(Nc2ncc(C(=O)Nc3c(C)cccc3Cl)s2)cc(N2CCN(CCSc3cccc4c3CN(C3CCC(=O)NC3=O)C4=O)CC2)n1 (stereo unspecified) |  |
